Reference: ChEMBL document CHEMBL1133585, “Antimalarial activity of compounds interfering with Plasmodium falciparum phospholipid metabolism: comparison between mono- and bisquaternary ammonium salts” (J Med Chem, 2000)
pIC50: −log10 of the molar value.

Tested on: Plasmodium falciparum
Assay: In vitro activity against Plasmodium falciparum
Type: functional, organism-based
How it was run: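 P. falciparum cultures at 0.3-0.5% parasitemia (percentage of infected erythrocytes) exposed to drug for one parasite cycle (48 h). Some drugs were dissolved in DMSO, then diluted in culture medium (final DMSO ≤0.25%). [3H]hypoxanthine was then added for 18 h to measure viability. IC50 is 50% inhibition of parasite growth, given as the mean of at least two independent experiments in triplicate using different stock solutions.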

Compared with CCCCCCCCCCCCCCCC[N+](CC)(CC)CC, CCCCCCCCCCCCCCCCCC[N+](CC)(CC)CC is 0.28 log units lower in pIC50: 6.85 for the first, 6.57 for the second. The first is the more potent here.

Compared with CCCCCCCCCCCC[N+](C)(C)CCCCCCCCCCCCCCCC[N+](C)(C)CCCCCCCCCCCC, CCCCCCCCCCCC[N+](C)(C)CCCCCCCCCCCC[N+](C)(C)CCCCCCCCCCCC is 1.00 log units higher in pIC50: 5.74 for the first, 6.74 for the second. The second is the more potent here.

CCCCCCCC[N+](C)(C)CCO and CCCCCCCC[N+](C)(C)C are within 0.2 log units of each other in pIC50: 5.41 for the first, 5.30 for the second.

Going from CCCCCCCCCCCC[N+](C)(C)CCCCCC[N+](C)(C)CCCCCCCCCCCC to CCCCCCCCCCCC[N+](C)(C)CCC[N+](C)(C)CCCCCCCCCCCC, the pIC50 falls from 6.66 to 4.97 (1.69 log units). The first is the more potent here.

Compared with CC[N+](CC)(CC)CCCCCCCCCCCC[N+](CC)(CC)CC, CC[N+](CC)(CC)CCCCCCCCCCCCCCCC[N+](CC)(CC)CC is 1.45 log units higher in pIC50: 7.35 for the first, 8.80 for the second. The second is the more potent here.

First: C=CC[N+](C)(CC=C)CCCCCCCCCCCC
Second: C=CC[N+](C)(C)CCCCCCCCCCCC
The pIC50 of the first is 0.28 log units higher: 6.85 for the first, 6.57 for the second. The first is the more potent here.

Compared with C#CCC[N+](C)(C)CCCCCCCCCCCC, C#CC[N+](C)(C)CCCCCCCCCCCC is 0.20 log units lower in pIC50: 6.64 for the first, 6.44 for the second.

Going from C#CC[N+](C)(CC#C)CCCCCCCCCCCC to C#CC[N+](C)(C)CCCCCCCCCCCC[N+](C)(C)CC#C, the pIC50 rises from 6.42 to 8.12 (1.70 log units). The second is the more potent here.

Compared with CCCCC[N+](C)(C)CC(C)O (stereo unspecified), CCCCCCCCCCCC[N+](C)(C)CC(C)O (stereo unspecified) is 2.43 log units higher in pIC50: 3.94 for the first, 6.37 for the second.

CCCCCCCCCCCCCCCC[N+]1(C)CCCC1 and CCCCCCCCCCCCCC[N+]1(C)CCCC1 are within 0.2 log units of each other in pIC50: 6.38 for the first, 6.57 for the second.

Compared with CCCCCC[N+](CC)(CC)CC, CC[N+](CC)(CC)CCCCCCCC[N+](CC)(CC)CC is 1.26 log units higher in pIC50: 5.01 for the first, 6.27 for the second.

Compared with CCCCCC[N+]1(C)CCCC1, CCCCCCCCCCCC[N+]1(C)CCCC1 is 2.07 log units higher in pIC50: 4.59 for the first, 6.66 for the second.

First: CC[N+](CC)(CC)CCCCCC[N+](CC)(CC)CCCCCC[N+](CC)(CC)CC
Second: CC[N+](CC)(CC)CCCCCCCCCCCCCCCCCCCCC[N+](CC)(CC)CC
The pIC50 of the first is 8.42 log units lower: 3.10 for the first, 11.52 for the second.

CCCCCCCCCCCC[N+](C)(C)C(C)C(O)c1ccccc1 (stereo unspecified) and C[N+](C)(C)CCCCCCCCc1ccccc1 are within 0.2 log units of each other in pIC50: 6.17 for the first, 6.21 for the second.

First: C[N+]1(CCCCCCCCCCCC[N+]2(C)CCCC2)CCCC1
Second: C[N+]1(CCCCCCCCCCCCCC[N+]2(C)CCCC2)CCCC1
The pIC50 of the first is 1.07 log units lower: 7.89 for the first, 8.96 for the second. The second is the more potent here.

Compared with C[N+](C)(C)CCCCCCCCCCCCCCCC[N+](C)(C)C, CCCCCCCCCCCCCCCC[N+](C)(C)CCO is 2.31 log units lower in pIC50: 8.40 for the first, 6.09 for the second. The first is the more potent here.

Going from C#CCC[N+](C)(C)CCCCCCCCCCCC[N+](C)(C)CCC#C to C=CC[N+](CC)(CC)CCCCCCCCCCCC[N+](CC)(CC)CC=C, the pIC50 rises from 7.36 to 8.28 (0.92 log units). The second is the more potent here.

Compared with CC[N+](CC)(CCO)CCCCCCCCCCCCCCCC[N+](CC)(CC)CCO, C[N+]1(CCCCCCCCCCCCCCCC[N+]2(C)CCCC2)CCCC1 is 0.88 log units higher in pIC50: 8.31 for the first, 9.19 for the second.
